Results taken from the RNAGym collection of RNA variant scans (doi:10.1002/anie.201605470).

B1: Osa-1-4 twister ribozyme (parent)
chain: CCGCCUAACACUGCCAAUGCCGGUCCCAAGCCCGGAUAAAAGUGGAGGGGGCGG

Variants of: B1
Experiment: self-cleavage, relative activity (ratio to wild type); higher = more cleavage; co-transcriptional
Summary of the method: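 A DNA template encoding a 54-nucleotide twister ribozyme from Oryza sativa was made so that each of the 48 positions downstream of the cleavage site carried 97 % wild-type base and 1 % of each other base. Transcription in vitro ran for 2 h at 37 °C, during which the ribozyme could cleave itself. Reverse transcription used a template-switching oligonucleotide, and the products were PCR-amplified and deep-sequenced. Each read was scored as cleaved or uncleaved by whether upstream sequence was present, and relative activity is the fraction cleaved normalised to wild type.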

Variant | self-cleavage
CCGCCUAACACUGCCAGUGCCGGUCCCAAGCCCGGAUAAAAGUGGAGGGGGCGC | 0.92
CCGCCUAACACUGCCAGUGCCGGUCCCAAGCCCGGAUAAAAGUGGAGGGGGCGA | 0.9
CCGCCUAACACUGCCAGUGCCGGUCCCAAGCCCGGAUAAAAGUGGAGGGGGCGU | 0.91
CCGCCUAACACUGCCAGUGCCGGUCCCAAGCCCGGAUAAAAGUGGAGGGGGCCG | 0.12
CCGCCUAACACUGCCAGUGCCGGUCCCAAGCCCGGAUAAAAGUGGAGGGGGCUG | 0.54
CCGCCUAACACUGCCAGUGCCGGUCCCAAGCCCGGAUAAAAGUGGAGGGGGCAG | 0.85
CCGCCUAACACUGCCAGUGCCGGUCCCAAGCCCGGAUAAAACUGGAGGGGGCGG | 0.08
CCGCCUAACACUGCCAGUGCCGGUCCCAAGCCCGGAUAAAAUUGGAGGGGGCGG | 0.21
CCGCCUAACACUGCCAGUGCCGGUCCCAAGCCCGGAUAAAAAUGGAGGGGGCGG | 0.58
CCGCCUAACACUGCCAGUGCCGGUCCCAAGCCCGGAUAAAAGUGCAGGGGGCGG | 0.07
CCGCCUAACACUGCCAGUGCCGGUCCCAAGCCCGGAUAAAAGUGAAGGGGGCGG | 0.43
CCGCCUAACACUGCCAGUGCCGGUCCCAAGCCCGGAUAAAAGUGUAGGGGGCGG | 0.17
CCGCCUAACACUGCCAGUGCCGGUCCCAAGCCCGGAUAAAAGUGGAGGGUGCGG | 0.99
CCGCCUAACACUGCCAGUGCCGGUCCCAAGCCCGGAUAAAAGUGGAGGGCGCGG | 0.91
CCGCCUAACACUGCCAGUGCCGGUCCCAAGCCCGGAUAAAAGUGGAGGGAGCGG | 0.51
CCGCCUAACACUGCCAGUGCCGGUCCCAAGCCCGUAUAAAAGUGGAGGGGGCGG | 0.77
CCGCCUAACACUGCCAGAGCCGGUCCCAAGCCCGGAUAAAAGUGGAGGGGGCGG | 0.94
CCGCCUAACACUGCCAGCGCCGGUCCCAAGCCCGGAUAAAAGUGGAGGGGGCGG | 0.52
CCGCCUAACACUGCCAGGGCCGGUCCCAAGCCCGGAUAAAAGUGGAGGGGGCGG | 0.85
CCGCCUAACACUGCCAGUGCCGGUCCCAAGCCCGGAUAAAAGUGGAGGGGCCGG | 0.14
CCGCCUAACACUGCCAGUGCCGGUCCCAAGCCCGGAUAAAAGUGGAGGGGUCGG | 0.3
CCGCCUAACACUGCCAGUGCCGGUCCCAAGCCCGGAUAAAAGUGGAGGGGACGG | 0.44
CCGCCUAACACUGCCAGUGCCGGUCCCAAGCCCGGAUAAAAGGGGAGGGGGCGG | 0.51
CCGCCUAACACUGCCAGUGCCGGUCCCAAGCCCGGAUAAAAGCGGAGGGGGCGG | 0.72
CCGCCUAACACUGCCAGUGCCGGUCCCAAGCCCGGAUAAAAGAGGAGGGGGCGG | 0.81

Variant | self-cleavage
CCGCCUAACACUGCCAGUGCCGGUCCCAAGCCCGGAUAAAAGUGGACGGGGCGG | 0.17
CCGCCUAACACUGCCAGUGCCGGUCCCAAGCCCGGAUAAAAGUGGAAGGGGCGG | 0.46
CCGCCUAACACUGCCAGUGCCGGUCCCAAGCCCGGAUAAAAGUGGAUGGGGCGG | 0.43
CCGCCUAACACCGCCAGUGCCGGUCCCAAGCCCGGAUAAAAGUGGAGGGGGCGG | 0.56
CCGCCUAACACAGCCAGUGCCGGUCCCAAGCCCGGAUAAAAGUGGAGGGGGCGG | 0.86
CCGCCUAACACGGCCAGUGCCGGUCCCAAGCCCGGAUAAAAGUGGAGGGGGCGG | 0.39
CCGCCUAACACUGCCAGUGCCGGUCCCAAGCCCGGAUAAAAGUGGAGGAGGCGG | 0.26
CCGCCUAACACUGCCAGUGCCGGUCCCAAGCCCGGAUAAAAGUGGAGGCGGCGG | 0.08
CCGCCUAACACUGCCAGUGCCGGUCCCAAGCCCGGAUAAAAGUGGAGGUGGCGG | 0.25
CCGCCUAACACUGCCAUUGCCGGUCCCAAGCCCGGAUAAAAGUGGAGGGGGCGG | 1.03
CCGCCUAACACUGCCAGUGCCGGUCCCAAGCCCGGAGAAAAGUGGAGGGGGCGG | 1.01
CCGCCUAACACUGCCAGUGCCGGUCCCAAGCCCGGACAAAAGUGGAGGGGGCGG | 1.02
CCGCCUAACACUGCCAGUGCCGGUCCCAAGCCCGGAAAAAAGUGGAGGGGGCGG | 0.63
CCGCCUAACACUGCCAGUGCCGGUCCCAAGCCCGGAUAAAAGUGGAGUGGGCGG | 0.12
CCGCCUAACACUGCCAGUGCCGGUCCCAAGCCCGGAUAAAAGUGGAGCGGGCGG | 0.13
CCGCCUAACACUGCCAGUGCCGGUCCCAAGCCCGGAUAAAAGUGGAGAGGGCGG | 0.15
CCGCCUAACACUGCCAGUGCCGGACCCAAGCCCGGAUAAAAGUGGAGGGGGCGG | 0.43
CCGCCUAACACUGCCAGUGCCGGCCCCAAGCCCGGAUAAAAGUGGAGGGGGCGG | 0.36
CCGCCUAACACUGCCAGUGCCGGGCCCAAGCCCGGAUAAAAGUGGAGGGGGCGG | 0.03
CCGCCUCACACUGCCAUUGCCGGUCCCAAGCCCGGAUAAAAGUGGAGGGGGCGG | 0.05
CCGCCUGACACUGCCAUUGCCGGUCCCAAGCCCGGAUAAAAGUGGAGGGGGCGG | 0.43
CCGCCUAACACUGCCAGUGCCGGUCCCAAGCCCGGAUAAAAGUUGAGGGGGCGG | 0.74
CCGCCUAACACUGCCAGUGCCGGUCCCAAGCCCGGAUAAAAGUAGAGGGGGCGG | 0.88
CCGCCUAACACUGCCAGUGCCGGUCCCAAGCCCGGAUAAAAGUCGAGGGGGCGG | 0.88
